The target of series [1] is T1, P2X purinoceptor 4 (Mus musculus) (UniProt Q9JJX6).
T1 sequence (whole entry): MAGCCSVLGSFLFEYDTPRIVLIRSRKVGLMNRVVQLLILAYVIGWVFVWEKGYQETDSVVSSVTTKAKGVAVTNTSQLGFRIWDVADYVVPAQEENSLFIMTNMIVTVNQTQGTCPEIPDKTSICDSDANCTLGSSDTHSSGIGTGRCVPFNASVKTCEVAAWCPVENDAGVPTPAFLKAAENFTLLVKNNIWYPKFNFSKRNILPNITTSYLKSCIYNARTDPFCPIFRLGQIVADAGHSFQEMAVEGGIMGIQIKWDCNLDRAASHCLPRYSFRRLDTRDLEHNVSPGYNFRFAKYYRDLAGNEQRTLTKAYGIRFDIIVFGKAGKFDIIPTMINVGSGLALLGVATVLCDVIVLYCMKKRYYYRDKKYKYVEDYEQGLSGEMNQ
Put plainly: Antagonist activity at mouse P2X4 receptor at 10 uM by cell-based calcium influx assay. It is filed as functional. Also on record: scale not given: the % may be the effect or the level left. In short, it runs like this: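 Ca2+ influx in 1321N1 astrocytoma cells stably expressing the receptor; P2X1 and P2X3 used as chimeras carrying the P2X2 N-terminus and TM1 to abolish fast desensitization. Confluent cells loaded with Fluo-4 AM (2.4 μM) in HBSS/10 mM HEPES pH 7.3, 1% Pluronic F127, 1 h at 23 °C, then washed. Compound in DMSO (final ≤1%) added 30 min before ATP at EC80. Fluorescence read at 520 nm for 30 s. ≥3 independent experiments in duplicate.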

The nature of series [2]: Hydrolytic stability of the compound in DMSO/HCL at pH 1 at 100 uM after 6 hrs at room temperature by LC-MS analysis. Type of series: physicochemical. The settings on record: pH 1, 6 h. In short, it runs like this: (§1)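 Compound solution stirred 6 h under one of three conditions: 100 μM in DMSO/aqueous HCl pH 1 (1:4) at room temperature; 100 μM in DMSO/HBSS pH 7.4 (1:4) at 80 °C; or 10 μM in DMSO/aqueous NaHCO3 pH 8.4 (2.5:97.5) at 37 °C.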

Series [3] is described as follows: Hydrolytic stability of the compound in DMSO/HBSS at pH 7.4 after 6 hrs at 80 degC by LC-MS analysis. Type of series: physicochemical. The settings on record: pH 7.4, 6 h. Put shortly: as §1
The nature of series [4]: Hydrolytic stability of the compound in DMSO/NaHCO3 at pH 8.4 after 6 hrs at 37 degC by LC-MS analysis. Type of series: physicochemical. The settings on record: pH 8.4, 6 h. In short, it runs like this:
as §1

`O=C(NCCc1ccccc1)N1c2ccccc2Oc2ccccc21`: the Activity in series [1] worked out at 5%.

Regarding `O=C(OCc1ccccc1)N1c2ccccc2Oc2ccccc21`, the Stability entry in series [2], in series [3] and in series [4] was “Stable” each time.

Values taken from ChEMBL document CHEMBL2177033, “N-substituted phenoxazine and acridone derivatives: structure-activity relationships of potent P2X4 receptor antagonists” (J Med Chem, 2012).
